This is an account of results in the RNAGym collection of RNA variant scans (doi:10.1126/science.aae0568).

Fewer inactive variants are shown than the library holds. Some results are limits rather than exact numbers.

B1: tRNA (parent)
chain: GUUCCGUUGGCGUAAUGGUAACGCGUCUCCCUCCUAAGGAGAAGACUGCGGGUUCGAGUCCCGUACGGAACG

In this data set the parent is B1. In words: yeast fitness relative to wild type (ratio to wild type); higher = fitter; tRNA-Arg(CCU), competitive growth, 37 C, YPD. In outline: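 The tRNA-Arg(CCU) gene variants were made by chemical synthesis with a 3% per-site mutation rate at 69 sites and inserted at the native genomic locus of Saccharomyces cerevisiae. After pooling, the strains were competed in YPD at 37°C for 24 hours in six parallel replicates. Gene amplicons from the start population and each end population were read by 100-nucleotide paired-end sequencing, and Darwinian fitness relative to wild type was taken from genotype frequency changes. Genotypes needed ≥ 100 starting reads, and estimates < 0.5 were set to 0.5.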
GUUCCGAUGGCGUAAUGGUAACGCGUCUCCCUCCUAAGGAGAAGAGUGCGGGUUCGAGUCCCGUAGGGAACG [U7A C46G C66G]: the yeast fitness turned out to be 0.547.
As to GUUCCGAUGGCGUAAUGGUAACGCGUCUCCCUCAUAAGGAGAAGACUGCGGGUUCCAGUCCCGUGCGGAACG [U7A C34A G56C A65G], the yeast fitness was at most 0.5.
For GUUCCGAUGGCGUAAUGGUAACGCGUCUCCCUCCUAAGGAGAAGAGUGCGGGUUCGAGUCUCGUACGGAACG [U7A C46G C61U] the value was 0.601; for GUUCCGAUGGCGUAAUGGUAACGCGUCUCCCUCCUAAGGAGAAGAAUGCGGGUUCGAGUCCCGUAAGGAACG [U7A C46A C66A], at most 0.5.
As for GUUCCGAUGGCGUAAUGGUAACGCGUCUCCCUCUUAAGGAGAAGACUGCGGGUUCGAGUCCCGUGGGGAACG [U7A C34U A65G C66G], the yeast fitness is at most 0.5.
Regarding GUUCCGAUGGCGUAAUGGUAACGCGUCUCCCUCCUAAGGAGAAGACUGAGGGUUCGAGUCCCGUACGGCACG [U7A C49A A69C], the yeast fitness was at most 0.5.
GUUCCGAUGGCGUAAUGGUAACGCGUUCCCCUCCUAAGGAGAAGACUGCGGGUUCGAGUCCCGUACGGAACG [U7A C27U U28C]: the yeast fitness is at most 0.5.
As for GUUCCGAUGGCGUAAUGGUAACGGGUCUCCUUCCUAAGGAGAAGACUGCGGGUUAGAGUCCCGUACGGAACG [U7A C24G C31U C55A], the yeast fitness was at most 0.5.
As for GUUCCGAUGGCGUAAUGGUAACGCGUUUCCCUCCUAAGGAGAAGACUGCGGGUUCGAGUCCCGUACGGCACG [U7A C27U A69C], the yeast fitness came to 0.649.
For GUUCCGAUGGCGUAAUGGUAAUGCGUCUCCCUCCUAAGGAGAAGACUGCGGGUUCGAGUCCCGUAGGCAACG [U7A C22U C66G G68C] the value was at most 0.5; for GUUCCGAUGGGGUAAUGGUAACGCGUCUCCCUCCUAAGGUGCAGACUGCGGGUUCGAGUCCCGUACGGAACG [U7A C11G A40U A42C], at most 0.5; for GUUCCGAUGGCGUAAUGGUAACGCGUCUCCCUACUAAGGAGAAGCCUGCGGGUUCGAGUCCCGUACGGAACG [U7A C33A A45C], 0.54.
Turning to GUUCCGAUGGCGUAAUGGUAACGCGUGUCCCUCUUAAGGAGAAGACUGCGGGUUCGAGUCCCGUACGGAACG [U7A C27G C34U], the yeast fitness was at most 0.5.
Turning to GUUCCGAUGGCGUAAUGGUAACGCGUCUUCAUCCUAAGGAGAAGACUGCGGGUUCGAGUCCCGUCCGGAACG [U7A C29U C31A A65C], the yeast fitness is 0.655.
As to GUUCCGAUGGCGUAAUGGUAACGCGUCUGCCUCCUAAGGAGAAGACUGCAGGUUCGAGUCCCGCACGGAACG [U7A C29G G50A U64C], the yeast fitness was at most 0.5.
Regarding GUUCCGAUGGCGUAAUGGUAACGCGUCUGCCUCCUAAGGAGAAGACUGCGGGUUCGAGUCCCGUACGGACCG [U7A C29G A70C], the yeast fitness is at most 0.5.
Turning to GUUCCGAUGGCGUAAUGGUAACGCGUCUCCCUCUUAAGGAGAAGACUGCGGGUUCGAGUCCCGUAGGGAACG [U7A C34U C66G], the yeast fitness was at most 0.5.
In the case of GUUCCGAUGGCGUAAUGGUAACGCGUUUUCCUCCUAAGGAGAAGACUGCGGGUUCGAGUCCCGUACGGAACG [U7A C27U C29U], the yeast fitness was at most 0.5.
For GUUCCGAUGGCGUAAUGGUAACGGGUCUCCCUCCUAAGGAGAAGACUGCGGGUUGGAGUCCCGUACGGAACG [U7A C24G C55G] the value was at most 0.5; for GUUCCGAUGGCGUAAUGGUAAGGCGUCUCUCUCCUAGGGAGAAGACUGCGGGUUCGAGUCCCGUACGGAACG [U7A C22G C30U A37G], at most 0.5; for GUUCCGAUGGCGUAAUGGUAACGCGUCUACCUCCUAAGGAGAAGACUGCGGGUUCGAAUCGCGUACGGAUCG [U7A C29A G58A C61G A70U], 0.665.
For GUUCCGAUGGCGUAAUGGUAACGCGUCUCUCUUCUAAGGAGAAGAUUGCGGGUUCGAGUCCCGUACGUAACG [U7A C30U C33U C46U G68U] the value was at most 0.5; for GUUCCGAUGGCGUAAUGGUAACGCGUUUUCCUCCUAAGGAGAAGACUGCGGGUUCGAGUCCCAUACGGAACG [U7A C27U C29U G63A], 0.598.
Take GUUCCGAUGGCGUAAUGGUAACGCGUCUCCUUCCUAAGGUGAAGACUGCGGGUUCGAGUCCCGUACCGAACG [U7A C31U A40U G67C]: the yeast fitness is at most 0.5.
As to GUUCCGAUGGCGUAAUGGUAAAGCGUCUCCCUCCUAAGGAGAAGACUGCGGGUUCGCGUCCCGUACGGAACG [U7A C22A A57C], the yeast fitness is at most 0.5.
In the case of GUUCCGAUGGCGUAAUGGUAACGCGUAUCCCUCCUAAGGAGAAGACUGCCGGUUCGAGUCCCGUACGGAACG [U7A C27A G50C], the yeast fitness is at most 0.5.
Regarding GUUCCGAUGGCGUAAUGGUAACGCGUCUCCCUCGUAAGGAGAAGACUGCGGGUUCGAGGCCCGUACGUAACG [U7A C34G U59G G68U], the yeast fitness was at most 0.5.
Turning to GUUCCGAUGGCGUAAUGGUAACGCGUCUCCCUCCUAAGGAGAAGACUGCGGGUUAGAGUCCCGUACGGAACG [U7A C55A], the yeast fitness stood at 0.571.
On to GUUCCGAUGGGGUAAUGGUAACGCGUCUUCCUCCUAAGGAGAAGACUGCGGGUUCGAGUCCCGUACGGAACG [U7A C11G C29U], for which the yeast fitness stood at 0.555.
Regarding GUUCCGAUGGCGUAAUGGUAACGCGUCUCCCUCGUAAGGAGAAGACUGCGGGUUCGAGUCCCGUACGGAACG [U7A C34G], the yeast fitness worked out at 0.543.
Consider GUUCCGAUGGCGUAAUGGUAACGCGUCUCCCUCCUAAGGAGAAGAGUGCGGGUUCGAGUCCCGUACGGAUCG [U7A C46G A70U], for which the yeast fitness came out at 0.642.
Turning to GUUCCGAUGGCGUAAUGGUAACGCGUCUCUCUCCUAAGGAGAAGAUUGCGGGUUGGAGUCCCGUACGGAACG [U7A C30U C46U C55G], the yeast fitness was at most 0.5.
For the variant GUUCCGAUGGUGUAAUGGUAACGCGUCUCUCUCCUAAGGAGAAGACUGCGGGUUCGAGACCCGUACGGCACG [U7A C11U C30U U59A A69C], the yeast fitness is at most 0.5.
GUUCCGAUGGCGUAAUGGUAACGUGUCUCCCUACUAAGGAGAAGACUGCGGGUUCGAGUCCCGUACGGAACG [U7A C24U C33A]: the yeast fitness is at most 0.5.
For GUUCCGAUGGCGUAAUGGUAACGCGUCUGCCUCCUAAGGAGAAGACUGCGGGUUCGAGUCCCGUACGGAACG [U7A C29G] the value was at most 0.5; for GUUCCGAUGGCGUAAUGGUAACGCGUCUCCCUCCUAAGGAGAAGACUGUGGGUUCGAGUCCCGUCCGGAACG [U7A C49U A65C], 0.711.
Consider GUUCCGAUGGCGUAAUGGUAACGCGUCUCACUCCUAAGGAGAAGACUGCGGGUUCGAGUCCCGUACGGAACG [U7A C30A], for which the yeast fitness was 0.669.
On to GUUCCGAUGGCGUAAUGGUAAGGCGUCUCUCCCCUAGGGAGAAGACUGCGGGUUCGAGUCCCGUACGGAGCG [U7A C22G C30U U32C A37G A70G], for which the yeast fitness was at most 0.5.
